Results on eight compounds are retold here after ChEMBL document CHEMBL3232816, “Substituted E-3-(3-indolylmethylene)1,3-dihydroindol-2-ones with antiproliferative activity. Study of the effects on HL-60 leukemia cells” (2014).

Assay type in all cases: functional
Experiment [1] is described as follows: Cytotoxicity against human CNS cancer cells after 48 hrs. As to conditions: Cancer cell lines; for CC50: read-out: LC50 (the source's name). A digest of the protocol: (§1)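 NCI 60-line panel. Compounds were dissolved in DMSO and tested at five 10-fold dilutions, the highest 10^-4 M (10^-3 M where footnoted), over 48 h of incubation. The readouts were GI50, TGI and LC50 in μM, with the panel mean also given. Only compounds passing a 10^-5 M single-dose prescreen were tested; some were repeated and averaged over two experiments.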

Experiment [2] can be described thus: Cytotoxicity against human breast cancer cells after 48 hrs. The conditions noted are these: Cancer cell lines; for CC50: read-out: LC50 (the source's name). A digest of the protocol: as §1
Experiment [3] in a line: Cytotoxicity against human leukemia cells after 48 hrs. The conditions noted are these: for GI50 / TGI: Leukemia cell. A digest of the protocol:
as §1

Experiment [4] is described as follows: Cytotoxicity against human NSCLC cells after 48 hrs. A digest of the protocol:
as §1

Experiment [5] is described as follows: Cytotoxicity against human prostate cancer cells after 48 hrs. The conditions noted are these: Cancer cell lines; for CC50: read-out: LC50 (the source's name). A digest of the protocol:
as §1

Experiment [6] in a line: Cytotoxicity against human renal cancer cells after 48 hrs. The conditions noted are these: Cancer cell lines. A digest of the protocol:
as §1

Experiment [7] can be described thus: Cytotoxicity against human colon cancer cells after 48 hrs. The conditions noted are these: Cancer cell lines; for CC50: read-out: LC50 (the source's name). A digest of the protocol:
as §1

Experiment [8] is described as follows: Cytotoxicity against human ovarian cancer cells after 48 hrs. As to conditions: Cancer cell lines. A digest of the protocol:
as §1

Experiment [9] can be described thus: Cytotoxicity against human melanoma cells after 48 hrs. As to conditions: Melanoma cell. A digest of the protocol: as §1

Where a name gives a salt, the structure may show the parent alone.

One may read the GI50 as the concentration giving 50% growth inhibition. As a reminder, the TGI is the concentration giving total growth inhibition. Low readings indicate greater sensitivity of the cells, high ones lower sensitivity of the cells. As a reminder, the LC50 is the concentration that kills 50% of the test population. High values mean a less lethal substance, low ones a more lethal substance. For the compound `COc1ccc(OC)c2c1NC(=O)/C2=C/c1c(Cl)[nH]c2ccccc12`, the GI50 in [1] was found to be 2.75 µM; in [2] it was 1.62 µM; in experiment [3] it was 1.51 µM; in [4], 3.55 µM; in experiment [5], 3.47 µM; in [6], 3.39 µM. The GI50 in experiment [7] came to 2.24 µM; in [8] it was 2.51 µM; in experiment [9] it was 3.39 µM. The TGI in experiment [1] was found to be 13.5 µM; in experiment [2], 12.6 µM; in experiment [3], 56.2 µM; in experiment [4] it was 22.4 µM; in experiment [5], 19.9 µM; in experiment [6], 16.2 µM. Also, the TGI was 8.91 µM in [7], 15.1 µM in experiment [8] and 16.2 µM in experiment [9]. Besides, the CC50 in experiment [1] is 44.7 µM; in experiment [2], 64.6 µM; in experiment [5], 51.3 µM; in experiment [7], 33.9 µM. For the same compound, the LC50 in [4] stood at 74.1 µM; in experiment [6], 53.7 µM; in [8], 41.7 µM; in experiment [9], 46.8 µM.

For the compound `CC[C@]1(O)C[C@H]2CN(CCc3c([nH]c4ccccc34)[C@@](C(=O)OC)(c3cc4c(cc3OC)N(C=O)[C@H]3[C@@](O)(C(=O)OC)[C@H](OC(C)=O)[C@]5(CC)C=CCN6CC[C@]43[C@@H]65)C2)C1` [VINCRISTINE SULFATE], the GI50 in experiment [1] was 0.13 µM; in experiment [2], 0.32 µM; in [3] it was 0.1 µM; in [4] it was 0.25 µM; in experiment [5], 0.13 µM; in experiment [6], 0.32 µM. The results for the GI50 in [7], in experiment [8] and in experiment [9] were 0.1 µM, 0.32 µM and 0.16 µM, respectively.

Consider `O=C1/C(=C/c2c(Cl)[nH]c3ccccc23)c2ccccc2N1Cc1ccccc1`, for which the GI50 in experiment [1] worked out at 4.9 µM; in experiment [2], 4.17 µM; in experiment [3] it was 2.95 µM; in experiment [4], 6.61 µM; in experiment [5] it was 6.17 µM; in [6], 5.25 µM. For the same compound, the GI50 is 4.17 µM in experiment [7], 9.12 µM in experiment [8] and 5.13 µM in experiment [9]. Besides, the concentration for total growth inhibition (TGI) in experiment [1] was found to be 69.2 µM; in [2] it was 56.2 µM; in experiment [3] it was 21.4 µM; in experiment [4], 85.1 µM; in experiment [6], 77.6 µM; in [7] it was 79.4 µM. Besides, the TGI in [8] was 79.4 µM; in [9], 61.7 µM.

With `COc1cc2c(cc1C)NC(=O)/C2=C/c1c(Cl)n(Cc2cc(OC)c(OC)c(OC)c2)c2cc(C)c(OC)cc12`, the GI50 in experiment [1] was determined as 49 µM; in experiment [2] it was 10 µM; in experiment [3], 3.24 µM; in experiment [4] it was 11 µM; in experiment [5], 5.5 µM; in [6], 38.9 µM. The GI50 in experiment [7] was found to be 16.6 µM; in experiment [8], 30.9 µM; in experiment [9], 25.1 µM. Moreover, the results for the TGI in [3], in experiment [4] and in experiment [5] were 42.7 µM, 66.1 µM and 87.1 µM, respectively.

`O=C1Nc2ccccc2/C1=C\c1c(Cl)n(Cc2ccccc2)c2ccccc12`: the GI50 in [1] amounted to 16.6 µM; in [2], 12.9 µM; in experiment [3] it was 3.63 µM; in [4], 14.8 µM; in [5], 20.4 µM; in [6], 20.4 µM. For the same compound, the GI50 in experiment [7] came out at 19.9 µM; in experiment [8] it was 20.9 µM; in [9], 8.91 µM. Further, the TGI in experiment [1] was determined as 47.9 µM; in experiment [2], 64.6 µM; in experiment [3] it was 21.4 µM; in experiment [4], 57.5 µM; in experiment [5], 55 µM; in [6] it was 70.8 µM. In addition, the TGI in experiment [7] was 60.3 µM; in experiment [8], 66.1 µM; in experiment [9], 32.4 µM. The results for the CC50 in experiment [1] and in experiment [7] were 93.3 µM and 95.5 µM, respectively. In experiment [3], this compound displayed an LC50 (concentration giving 50% net cell kill) of 75.9 µM. Also, the LC50 in experiment [8] amounted to 95.5 µM; in experiment [9], 87.1 µM.

Take `O=C1Nc2ccccc2/C1=C\c1c(Cl)n(CCCc2ccccc2)c2ccccc12`: the GI50 was determined as 16.6 µM in [1]; 10 µM in [2]; 8.91 µM in experiment [3]; 14.1 µM in [4]; 19.1 µM in experiment [5]; 13.8 µM in experiment [6]. The GI50 in experiment [7] was 12 µM; in experiment [8], 12 µM; in [9] it was 13.8 µM. Besides, the TGI turned out to be 75.9 µM in experiment [1]; 72.4 µM in experiment [2]; 50.1 µM in experiment [3]; 72.4 µM in [4]; 67.6 µM in experiment [6]; 60.3 µM in experiment [7]. The values for the TGI in experiment [8] and in experiment [9] were 72.4 µM and 67.6 µM, respectively.

As to `COc1ccc2c(c1)/C(=C\c1c(OC)n(-c3ccccc3)c3ccccc13)C(=O)N2`, the GI50 in [1] was 0.98 µM; in experiment [2] it was 0.63 µM; in experiment [3], 0.76 µM; in [4], 2.51 µM; in experiment [5], 2.63 µM; in experiment [6], 2.29 µM. The results for the GI50 in experiment [7], in experiment [8] and in experiment [9] were 1.74 µM, 2 µM and 2.4 µM, respectively. Moreover, the TGI in [1] was 9.55 µM; in [2], 7.24 µM; in experiment [3] it was 4.47 µM; in experiment [4], 17.4 µM; in experiment [5], 13.2 µM; in experiment [6] it was 17.4 µM. The TGI in [7] was 11 µM; in [8] it was 17.4 µM; in [9] it was 17 µM. For the same compound, the CC50 amounted to 38.9 µM in experiment [1], 47.9 µM in experiment [2], 52.5 µM in experiment [5] and 42.7 µM in experiment [7]. The LC50 (concentration giving 50% net cell kill) in experiment [3] came to 58.9 µM. Further, the LC50 in experiment [4] stood at 63.1 µM; in experiment [6], 63.1 µM; in experiment [8] it was 66.1 µM; in [9], 50.1 µM.

On to `O=C1Nc2ccc(O)cc2/C1=C\c1c(Cl)n(CCc2ccccc2)c2ccccc12`, for which the GI50 in [1] was found to be 10.5 µM; in experiment [2] it was 3.98 µM; in [3], 3.39 µM; in experiment [4], 7.08 µM; in experiment [5] it was 6.76 µM; in [6] it was 9.33 µM. Besides, the GI50 in [7] came out at 9.77 µM; in experiment [8] it was 9.12 µM; in [9], 7.08 µM. Also, the TGI amounted to 52.5 µM in experiment [1]; 25.1 µM in experiment [2]; 77.6 µM in [3]; 50.1 µM in [4]; 47.9 µM in experiment [5]; 55 µM in [6]. Also, the TGI in experiment [7] came to 33.9 µM; in experiment [8], 64.6 µM; in experiment [9], 28.2 µM. Further, the results for the CC50 in experiment [1] and in experiment [7] were 95.5 µM and 72.4 µM, respectively. Besides, the results for the LC50 in [6], in experiment [8] and in experiment [9] were 95.5 µM, 95.5 µM and 74.1 µM, respectively.
